# From ChEMBL document CHEMBL1139962, “Synthesis and anthelmintic activity of cyclohexadepsipeptides with cyclohexylmethyl side chains” (Bioorg Med Chem Lett, 2007)
# Columns and labels:
# Haemonchus contortus [1] = assay: Anthelmintic activity against Haemonchus contortus Rudolphi L3 larvae infected sheep assessed as reduction of faecal egg counts at 5 mg/kg, po; type: functional, Feces; design: scale not given: the % may be the effect or the level left
# In short: (§1)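 Sheep experimentally infected with Haemonchus contortus Rudolphi L3 larvae; dosed after the parasite's prepatency period ended. Compound given orally in gelatine capsules. Faecal egg counts by McMaster method (Wetzel modification) on freshly obtained faeces, counted at regular intervals before and after treatment; activity expressed as reduction in egg counts.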
# [2] = Partition coefficient, log P at pH 2.3; type: physicochemical; details: octanol/water
# Haemonchus contortus [3] = assay: Anthelmintic activity against Haemonchus contortus Rudolphi L3 larvae infected sheep assessed as reduction of faecal egg counts at 0.50 mg/kg, po; type: functional, Feces; design: scale not given: the % may be the effect or the level left; details: dose 0.5 mg/kg; in short: as §1
# Haemonchus contortus [4] = assay: Anthelmintic activity against Haemonchus contortus Rudolphi L3 larvae infected sheep assessed as reduction of faecal egg counts at 0.25 mg/kg, po; type: functional, Feces; design: scale not given: the % may be the effect or the level left; in short: as §1
Compound,Activity (Haemonchus contortus [1]),logP [2],Activity (Haemonchus contortus [3]),Activity (Haemonchus contortus [4])
CC[C@@H](C)[C@H]1C(=O)O[C@H](C(C)C)C(=O)N(C)[C@@H](Cc2ccccc2)C(=O)O[C@H](C(C)C)C(=O)N(C)[C@@H]([C@H](C)CC)C(=O)O[C@H](C(C)C)C(=O)N1C,>=95%,5.46,–,–
CC[C@@H](C)[C@H]1C(=O)O[C@H](C(C)C)C(=O)N(C)[C@@H](CC2CCCCC2)C(=O)O[C@H](C(C)C)C(=O)N(C)[C@@H]([C@H](C)CC)C(=O)O[C@H](C(C)C)C(=O)N1C,–,6.3,75%,–
CC[C@@H](C)[C@H]1C(=O)O[C@H](C)C(=O)N(C)[C@@H](Cc2ccccc2)C(=O)O[C@H](C)C(=O)N(C)[C@@H]([C@H](C)CC)C(=O)O[C@H](C)C(=O)N1C,–,4.28,–,50%
CC[C@@H](C)[C@H]1C(=O)O[C@H](C)C(=O)N(C)[C@@H](CC2CCCCC2)C(=O)O[C@H](C)C(=O)N(C)[C@@H]([C@H](C)CC)C(=O)O[C@H](C)C(=O)N1C,–,4.91,–,>=95%
CC(C)C[C@H]1C(=O)O[C@H](Cc2ccccc2)C(=O)N(C)[C@@H](CC(C)C)C(=O)O[C@H](C)C(=O)N(C)[C@@H](CC(C)C)C(=O)O[C@H](C)C(=O)N1C,<=50%,4.63,–,–
CC(C)C[C@H]1C(=O)O[C@H](CC2CCCCC2)C(=O)N(C)[C@@H](CC(C)C)C(=O)O[C@H](C)C(=O)N(C)[C@@H](CC(C)C)C(=O)O[C@H](C)C(=O)N1C,–,5.57,–,75%
